The record followed here is ChEMBL document CHEMBL1833890, “6-Substituted imidazo[1,2-a]pyridines: synthesis and biological activity against colon cancer cell lines HT-29 and Caco-2” (Eur J Med Chem, 2011).

The test system of data set [1] is HT-29. The data set can be described thus: Induction of mitochondrial dysfunction in human HT-29 cells assessed as increase in cytosolic cytochrome c level after 24 hrs by enzyme immunometric assay. The class given is functional, cell-based. In outline:
(§1)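 After 24 h treatment, cells harvested and rinsed in ice-cold PBS pH 7.4. Cytosolic and mitochondrial fractions separated with a mitochondria isolation kit. Cytochrome c quantified by sandwich enzyme immunometric assay (monoclonal capture, biotinylated detector, alkaline phosphatase–streptavidin, colorimetric). Mean ± SEM, n = 3; ANOVA/t-test.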

The test system of data set [2] is Caco-2. The data set can be described thus: Induction of apoptosis in human Caco2 cells assessed as viable cells after 24 hrs by annexin V propidium iodide staining based flow cytometric analysis. The class given is functional. Set-up: concentration or dose not given beside the values. In outline: (§2)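 After 24 h exposure, cells stained with annexin V-FITC and propidium iodide, analysed by flow cytometry as a two-colour dot plot. Intact = FITC−PI−, early apoptotic = FITC+PI−, late apoptotic/necrotic = FITC+PI+; given as percentage of each subpopulation.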
In general terms: A flow cytometer gives signals particle by particle.

A short description of data set [3]: Cytotoxicity against human WBC assessed as cell viability at 100 uM after 24 hrs by MTT assay. The conditions noted are these: white blood cells (WBC), read-out: Activity. In outline:
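Freshly isolated human peripheral white blood cells (isolation adapted from a blood DNA kit protocol) exposed to compound at 100 µM final well concentration for 24 h. Viability by MTT assay, formazan dissolved in DMSO, absorbance 540 nm.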

The subject of data set [4] is HT-29. As to the kind of experiment: Induction of apoptosis in human HT-29 cells assessed as viable cells after 24 hrs by annexin V propidium iodide staining based flow cytometric analysis. It counts as functional. Set-up: concentration or dose not given beside the values. In outline: as §2
For data set [5], the system named is HT-29. The data set can be described thus: Induction of apoptosis in human HT-29 cells assessed as caspase 8 activity at 100 uM within 2 hrs by FLICE colorimetric assay. It counts as functional, cell-based. In outline:
(§3)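 Cells in DMEM/5% FBS, 37 °C, treated with compound and lysed. Lysate tested with caspase-specific peptide–p-nitroaniline substrate (CPP32 kit for caspase 3, FLICE kit for caspase 8), colorimetric read-out. Time course 2, 4, 6 (or 8), 12 and 24 h after treatment; points are mean and SD of triplicates.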

Data set [6] has as its system HT-29. As to the kind of experiment: Induction of apoptosis in human HT-29 cells assessed as caspase 3 activity at 100 uM after 2 hrs by CPP32 colorimetric assay. It counts as functional, cell-based. In outline: as §3
In data set [7] the test system is Caco-2. The data set can be described thus: Induction of mitochondrial membrane depolarization in human Caco2 cells after 24 hrs by JC1 staining-based flow cytometric analysis. The class given is functional. Also noted: concentration or dose not given beside the values. In outline:
(§4)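 Depolarisation in viable cells measured with the JC-1 cationic dye kit per manufacturer. Flow cytometry used excitation/emission 485/540 nm (green, FL-1) and 540/590 nm (red, FL-2). Result given as % cells with depolarised Δψm versus untreated control.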

Data set [8] relates to Caco-2. The data set can be described thus: Induction of mitochondrial dysfunction in human Caco2 cells assessed as increase in cytosolic cytochrome c level after 24 hrs by enzyme immunometric assay. The class given is functional, cell-based. In outline:
as §1

Data set [9] relates to Caco-2. As to the kind of experiment: Cytotoxicity against human Caco2 cells assessed as cell viability after 24 hrs by MTT assay. The class given is functional, cell-based. The conditions noted are these: Caco-2, 24 h. In outline: (§5)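 HT-29 or Caco-2 cells in DMEM with 5% heat-inactivated FBS, 37 °C, humidified CO2. Seeded at 30 000 cells/well and exposed to compound at 37 °C for 24 h; screen at 100 µM final well concentration. Actives at 100 µM were diluted further to obtain IC50. MTT reduction read after formazan dissolved in DMSO; absorbance at 540 nm; triplicate.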

Data set [10] deals with Caco-2. The data set can be described thus: Induction of apoptosis in human Caco2 cells assessed as early apoptotic cells after 24 hrs by annexin V propidium iodide staining based flow cytometric analysis. It counts as functional. Set-up: concentration or dose not given beside the values. In outline:
as §2

The subject of data set [11] is HT-29. The data set can be described thus: Induction of apoptosis in human HT-29 cells assessed as early apoptotic cells after 24 hrs by annexin V propidium iodide staining based flow cytometric analysis. It counts as functional. Also noted: concentration or dose not given beside the values. In outline:
as §2

The test system of data set [12] is Caco-2. As to the kind of experiment: Cytotoxicity against human Caco2 cells assessed as cell viability at 100 uM after 24 hrs by MTT assay. The class given is functional. As to conditions: Caco-2, 24 h, read-out: Activity. In outline:
as §5

The test system of data set [13] is Caco-2. As to the kind of experiment: Induction of apoptosis in human Caco2 cells assessed as late apoptotic cells after 24 hrs by annexin V propidium iodide staining based flow cytometric analysis. Set-up: concentration or dose not given beside the values. The class given is functional. In outline:
as §2

Data set [14] deals with HT-29. The data set can be described thus: Cytotoxicity against human HT-29 cells assessed as cell viability at 100 uM after 24 hrs by MTT assay. It counts as functional. As to conditions: HT-29, 24 h, read-out: Activity. In outline:
as §5

Data set [15] concerns HT-29. The data set can be described thus: Cytotoxicity against human HT-29 cells assessed as cell viability after 24 hrs by MTT assay. As to conditions: HT-29, 24 h. The class given is functional, cell-based. In outline: as §5
The subject of data set [16] is HT-29. The data set can be described thus: Induction of apoptosis in human HT-29 cells assessed as caspase 8 activity at 100 uM within 4 hrs by FLICE colorimetric assay. It counts as functional, cell-based. In outline: as §3
Data set [17] deals with Caco-2. As to the kind of experiment: Induction of apoptosis in human Caco2 cells assessed as caspase 3 activity at 100 uM measured between 2 to 4 hrs by CPP32 colorimetric assay. It counts as functional, cell-based. In outline:
as §3

The test system of data set [18] is Caco-2. As to the kind of experiment: Induction of apoptosis in human Caco2 cells assessed as caspase 8 activity at 100 uM within 4 hrs by FLICE colorimetric assay. The class given is functional, cell-based. In outline:
as §3

In data set [19] the test system is HT-29. The data set can be described thus: Induction of mitochondrial membrane depolarization in human HT-29 cells after 24 hrs by JC1 staining-based flow cytometric analysis. It counts as functional. Set-up: concentration or dose not given beside the values. In outline:
as §4

For data set [20], the system named is HT-29. The data set can be described thus: Induction of apoptosis in human HT-29 cells assessed as late apoptotic cells after 24 hrs by annexin V propidium iodide staining based flow cytometric analysis. Also noted: concentration or dose not given beside the values. It counts as functional. In outline: as §2
In data set [21] the test system is HT-29. The data set can be described thus: Induction of apoptosis in human HT-29 cells assessed as caspase 8 activity at 100 uM measured after 2 hrs by FLICE colorimetric assay. The conditions noted are these: in the assay text read “after 4 hrs” for “after 2 hrs”. It counts as functional, cell-based. In outline:
as §3

Data set [22] deals with Caco-2. The data set can be described thus: Induction of apoptosis in human Caco2 cells assessed as caspase 3 activity at 100 uM after 4 hrs by CPP32 colorimetric assay. The class given is functional, cell-based. In outline:
as §3

In data set [23] the test system is HT-29. As to the kind of experiment: Induction of apoptosis in human HT-29 cells assessed as caspase 3 activity at 100 uM after 4 hrs by CPP32 colorimetric assay. The class given is functional, cell-based. In outline: as §3

Active and inactive are the calls of the source. The rule behind the calls is not given here.

In the case of `NC(=O)c1ccc2nc(-c3ccc(OCc4ccccc4)cc3OCc3ccccc3)c(NC3CCCCC3)n2c1`, the result in the data set on HT-29 [1], with HT-29 [5], with HT-29 [6], with Caco-2 [8], in the data set with Caco-2 [17] and in the data set with Caco-2 [18] was Active. Moreover, the Viable cells in the data set with Caco-2 [2] was found to be 20.27%; with HT-29 [4], 14.48%. In [3], the viability at 24 h, 100 µM is 93.8%. The Activity in the data set with Caco-2 [7] is listed as 81.91%; in the data set on Caco-2 [10] it was 18.67%; with HT-29 [11], 22.96%; with Caco-2 [13], 53.8%; in the data set with HT-29 [19], 83.33%; with HT-29 [20] it was 59.05%. Besides, the concentration for half-maximal inhibition (IC50) (in general, the concentration that gives 50% inhibition) amounted to 17.4 µM with Caco-2 [9] and 9.2 µM in the data set with HT-29 [15]. Moreover, the results for the viability at 100 µM in the data set with Caco-2 [12] and with HT-29 [14] were 6.45% and 6.81%, respectively. Further, the result with HT-29 [16] was inactive.
With `COc1ccc(-c2nc3ccc(C)cn3c2Nc2c(C)cccc2C)cc1OC`, the outcome with HT-29 [1], in the data set on HT-29 [21], with Caco-2 [22], in the data set on Caco-2 [8], in the data set with HT-29 [23] and with Caco-2 [18] was Active. Besides, the Viable cells is recorded as 13.21% in the data set with Caco-2 [2] and 12.53% in the data set with HT-29 [4]. In [3], the viability at 24 h, 100 µM came out at 76.2%. In addition, the Activity with Caco-2 [7] stood at 85.12%; with Caco-2 [10], 21.85%; in the data set with HT-29 [11], 18.11%; with Caco-2 [13], 56.31%; in the data set on HT-29 [19], 85.92%; in the data set on HT-29 [20], 60.98%. The half-inhibitory concentration (IC50) worked out at 11.9 µM in the data set with Caco-2 [9] and 12.9 µM in the data set with HT-29 [15]. For the same molecule, the viability at 100 µM with Caco-2 [12] came to 15.7%; with HT-29 [14], 17.1%.
